This is a sample that favours compounds with a hit; in the whole collection about 3.1% have one here.
HSF1 inh: HSF1 inhibition; NIH3T3-HGL HSE-luciferase, MG132-induced, luminescence 8 h; hits give low values; activity change, negative = inhibition, % at 7.5 µM (by protocol); actives 0.77% (n = 300,000); AID 2098;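 active means more than half of replicate wells show activity change below -50%, luminescence cut by over half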;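 further: luciferase reports HSF-1 transcriptional activity via heat shock element; 0% = median of DMSO wells and -100% = zero luminescence signal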
HSF-1 act: increases HSF-1 driven luciferase reporter signal; NIH3T3-HGL HSF-1 luciferase reporter, MG132, 8 h; 100% = twice DMSO control signal; activation, % at 9 µM; actives 1.7% (n = 300,000); AID 504408;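 active means mean replicate activation of at least 50% with a set share of replicates each reaching 50%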;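 further: 0% = median of the neutral control wells and 100% = twice that signal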
HKDC1 inhibitor: blocks human hexokinase HKDC1 activity; Q2TB90; actives 0.16% (n = 340,000); AID 493160; recombinant HKDC1, G6PDH/diaphorase resazurin coupled fluorescence; inhibition, % at 20 µM;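 active means inhibition above about 35% when tested at 20 µM, limit read from the data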;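 further: plate controls were DMSO wells with enzyme for no effect and DMSO wells lacking enzyme for full effect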
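Assay system: in-house recombinant HK5 (HKDC1) enzyme. Input: HKDC1 at 5 µg/mL. Medium: Tris pH 8.0 buffer with MgCl2, Tween-20, BSA, BME. Dosing: single 20 µM dose. Schedule: 90 min reaction incubation at room temperature, dark. Signal: resazurin-to-resorufin fluorescence via G6PDH and diaphorase coupling, 525/613 nm. Controls: DMSO-enzyme wells negative, buffer-substituted wells positive.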
Hsp70 act: transcriptional activators of Hsp70 | activation, % at 10 µM | AID 1203 | actives 0.04% (n = 200,000) | HeLa Hsp70 promoter luciferase reporter, luminescence; scaled: vehicle 0, proteasome-inhibitor control 100%;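 active means activation above the mean across all tested compounds plus 3 SD, cutoff set per campaign, cut at about 5.5% in these data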;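 further: 100% = MG132 at 30 µM as the positive control and 0% = DMSO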
HSP90 refold inh: inhibitors of HSP90 luciferase refolding in rabbit reticulocyte lysate. AID 1789. inhibition, % at 5.6 µM. actives 0.91% (n = 290,000). luciferase refolding luminescence, 3 h;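 active means inhibition above the screen-wide mean plus 3 SD, computed separately per campaign, cut at about 16% in these data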;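 further: 0% = DMSO wells and 100% = 60 µM geldanamycin wells; inhibitors lower the luminescence because luciferase stays unfolded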
Tb hexokinase: T. brucei hexokinase 1 inhibition; recombinant TbHK1, G6PDH-coupled NADH A340; inhibition, % at 10 µM; actives 0.11% (n = 220,000); AID 1430;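 active means inhibition of 50% or more in the single-dose primary screen; inactive means inhibition below 50%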
HKDC1 act conf2: confirmation of human HKDC1 activators; shares compounds with HKDC1 inhibitor; recombinant HKDC1, G6PDH/diaphorase resazurin fluorescence; hits give low values; inhibition, % at 20 µM; actives 14% (n = 740); AID 504708;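 active means inhibition at or below a set negative limit, negative inhibition meaning the enzyme was activated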
An asterisk follows results filed as active; u = inconclusive; x = not tested or not shown.

SMILES	HSF1 inh	HSF-1 act	HKDC1 inhibitor	Hsp70 act	HSP90 refold inh	Tb hexokinase	HKDC1 act conf2
CCCN(C(=O)COC(=O)c1nc2nc(C)cc(C)n2n1)C1CCS(=O)(=O)C1 (configuration not stated)	x	x	-4	x	x	x	x
O=C(Cc1ccc(Cl)cc1)Nc1ncc([N+](=O)[O-])s1	18	36	0	1	1	-1	x
O=C(O)c1ccc(NC2=C(Cl)C(=O)c3ccccc3C2=O)cc1	u	-39	-131	x	6	-6	-94*
O=C(CSc1nnc(-c2cccnc2)s1)Nc1ccnc2ccccc12	-5	4	35	0	5	0	18
CCC(C)(C)NC(=O)C1CCC(CNS(=O)(=O)c2cccc3nsnc23)CC1 (configuration not stated)	7	6	51*	x	-1	x	-12
COc1cc([N+](=O)[O-])ccc1-c1ccc(/C=C2\C(=O)ON=C2c2ccccc2)o1	x	x	44*	x	x	x	25
O=C(CSCc1ccc(Br)cc1)N1CCOCC1	4	0	-7	0	-5	-4	x
O=C1C=CC(=O)C(C2=C3C(=O)N(CCc4ccccc4)CC(=O)N3CCC2)=C1	13	32	63*	0	0	-1	71
CCN(CC(=O)Nc1c(F)cccc1F)C(=O)C1Cc2ccccc2CN1S(=O)(=O)CC (configuration not stated)	-5	-20	-2	x	x	x	x
Nc1nc(CCl)nc(N(c2ccccc2)c2ccccc2)n1	-21	-20	4	x	-4	-4	x
N#Cc1ccc(Oc2ccc(S(=O)(=O)N3CCOCC3)cn2)cc1	-5	-16	-6	x	x	x	x
CC(=O)NC12CC3CC(C1)CC(C(=O)OCC(=O)NC(=O)c1cccn1C)(C3)C2	5	10	-3	0	7	-3	x
Cc1cc2cc(CCNC(=O)c3cccc([N+](=O)[O-])c3)c(=O)[nH]c2cc1C	-1	11	40*	0	3	-5	16
C=CCn1c(C)cc(C(=O)CSc2nnc3n(CCC)c(=O)c4ccccc4n23)c1C	x	x	4	x	x	x	x
Cc1ccsc1C(=O)NC1CCCN(Cc2ccc(Cl)cc2)C1 (configuration not stated)	13	47	-1	x	-3	x	x
CCn1c(=O)n(CC)c2cc(N3CCCC3)c(NC(=O)c3ccccc3OC)cc21	-2	0	-37	x	1	x	-20
COCCN(C(=O)COC(=O)c1cc2c(s1)CCC2)c1c(N)n(Cc2ccccc2)c(=O)[nH]c1=O	-4	-10	35*	x	x	x	16
Cc1ccc(NC2c3ncccc3C(=O)N2c2ccccc2C)cc1C (configuration not stated)	-8	-13	56*	0	2	-10	36
O=C(NC1CCCCC1)C(c1ccco1)N(C(=O)c1csnn1)c1cccc(Cl)c1 (configuration not stated)	-3	-17	3	x	0	x	x
CC(=O)O[C@H]1[C@H](O)[C@H](Oc2c(O)c(C)c3c4c2[C@@H](C)CC[C@@H]4[C@@H](C)C[C@H]3C=C(C)C)O[C@@H](C)[C@H]1O	x	x	0	x	x	x	x
COP(=O)(OC)c1ccc(NCc2cc(O)ccc2O)cc1	x	x	43*	x	x	x	53
Cc1ccc2[nH]c(O)c(N=NC(=O)c3ccc(NS(=O)(=O)c4cccs4)cc3)c2c1	6	34	8	x	0	-13	x
CCN(C(=O)Nc1cccc(Cl)c1)c1ccccc1	7	0	-3	x	2	x	x
O=C1CSC(=S)N1Nc1ccccc1	x	x	-44	x	x	x	-17
CCN(C(=O)COC(=O)CCOc1ccc(C(C)(C)C)cc1)c1c(N)n(Cc2ccccc2)c(=O)[nH]c1=O	x	x	-3	x	x	x	x
SMILES	HSF1 inh	HSF-1 act	HKDC1 inhibitor	Hsp70 act	HSP90 refold inh	Tb hexokinase	HKDC1 act conf2
CCCCNC(=O)c1sc(=S)n2c1[nH]c(=O)c1ccccc12	5	12	38*	0	-4	1	56
COc1ccc(-n2cccc2/C=C2\C(=N)N3N=C(c4ccco4)SC3=NC2=O)cc1	8	0	35*	0	1	-1	-9
Cc1cc(C)n(-c2ccc(C(=O)Nc3nc4ccccc4s3)cc2)n1	9	22	-1	0	-5	-2	x
Cc1nn(C)c(C)c1S(=O)(=O)N1CCCC(C(=O)NCC2COc3ccccc3O2)C1 (configuration not stated)	x	x	-4	0	1	-2	x
CC(CCCCCCCCC(=O)O)N(CCO)C(=O)OC(C)(C)C (configuration not stated)	x	x	-3	x	x	x	x
CN(C)c1cc2c3ccccc3n(C)c2cc1N	x	x	6	x	x	x	x
COc1ccc(CC(=O)N(Cc2ccccc2)c2ccc(C)cc2)cc1S(=O)(=O)N1CCOCC1	15	-1	33	x	x	x	-30
N=C1/C(=C\c2coc3ccccc3c2=O)C(=O)N=C2SC(c3ccncc3)=NN12	-8	-3	45*	x	-1	-18	32
CCCSCCCNC(=O)CN1C(=O)COc2ccc(S(=O)(=O)N3CCCC3)cc21	-2	2	3	x	0	x	x
Cc1ccc(S(=O)(=O)Nc2ccccc2F)cc1C(=O)NNC(=O)c1ccccc1O	-2	-10	-11	x	x	x	x
CN(C)c1ccc(Cc2cc3c(O)ccc(O)c3cc(Cc3ccc(N(C)C)cc3)c2=O)cc1	39	39	60*	x	x	x	45
O=C(NC(Cc1ccc(O)cc1)C(=O)O)c1ccc2c(c1)OCO2 (configuration not stated)	x	x	3	x	x	x	x
Cc1ccc2oc(=O)c3cnn(CC(=O)N4CCc5ccccc5C4)c3c2c1	0	1	-40	x	x	2	-51*
O=C(c1ccc2c3c(cccc13)CC2)C1CCCN(Cc2cccnc2)C1 (configuration not stated)	-4	-9	3	0	3	-9	x
COc1cc2c(cc1OC)-c1cc(NCc3ccccn3)nc(=O)n1CC2	-5	2	59*	0	1	-40	54
COc1cc(N=c2ssnc2Cl)cc(OC)c1OC	-3	-17	-100	0	9	23	-46*
COc1ccc(S(=O)(=O)N2CCOCC2)cc1NS(=O)(=O)c1ccc(F)c(F)c1	x	x	-2	x	x	x	x
Oc1c(Br)cc(Br)cc1/C=N/c1nc2c(s1)CCCC2	0	5	37*	0	3	3	-2
COc1cccc(/C=C2\NC(=O)NC2=O)c1O	2	10	-13	x	-2	x	x
O=c1oc2cc(Oc3c([N+](=O)[O-])cc(C(F)(F)F)cc3[N+](=O)[O-])ccc2c2c1CCCC2	2	4	40*	0	0	-5	3
C[C@H]1CN=C(Nc2ccccc2)N1CC1CCCCCC1	6	-5	-2	x	-2	x	x

Screens (PubChem BioAssay)
